Data taken from ChEMBL document CHEMBL2157987, “Benzimidazole bearing oxadiazole and triazolo-thiadiazoles nucleus: design and synthesis as anticancer agents” (2012).

Key:
K562 = test: Cytotoxicity against human K562 cells assessed as cell growth at 10 uM after 48 hrs by SRB assay; type: functional; details: K562, 48 h, read-out: Activity
Summary of the method: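 NCI single-dose screen at 10 µM. Cells were incubated 48 h and the end point was read by sulforhodamine B protein staining. Results are given as percent growth of treated cells relative to untreated controls. Growth of 32% or less was counted as active.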

UO-31 = test: Cytotoxicity against human UO31 cells assessed as cell growth at 10 uM after 48 hrs by SRB assay; type: functional; details: UO-31, 48 h, read-out: Activity
Summary of the method: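 This was a single-concentration screen on UO-31 in RPMI 1640 with 5% FBS. Compound went on 24 h after plating, with 48 h exposure at 37 °C. End point was sulforhodamine B protein staining read at 515 nm. Results are percent growth of treated cells relative to untreated controls and time-zero plates.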

SMILES | growth at 10 µM (K562) | growth at 10 µM (UO-31)
Nc1cc(Br)c(-c2nn3c(CCC(=O)c4nc5ccccc5[nH]4)nnc3s2)c(Br)c1 | 7.05% | –
O=C(CCc1nnc(-c2cc(O)c(O)c(O)c2)o1)c1nc2ccccc2[nH]1 | – | 62.2%
O=C(CCc1nnc2sc(/C=C/c3ccccc3)nn12)c1nc2ccccc2[nH]1 | 2.17% | –
O=C(CCc1nnc2sc(-c3cc(O)c(O)c(O)c3)nn12)c1nc2ccccc2[nH]1 | 8.3% | –
O=C(CCc1nnc(/C=C/c2ccccc2)o1)c1nc2ccccc2[nH]1 | 24.6% | –
